Source: PubChem BioAssay
ROMK mod: ROMK potassium channel modulators, primary screen, cell-based, thallium flux, MLSMR library. ATP-sensitive inward rectifier potassium channel 1 (Homo sapiens), P48048. Tet-inducible ROMK, thallium flux fluorescence; actives lie on both sides. B-score at 10 µM. 130,000 compounds, 2% hits. AID 1918, 2009;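 active means signal ratio slope over the read window, or its plate-corrected B-score, at least 3 SD from the plate mean, either direction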;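 further: B-score of the F/F0 ratio slope over 7 to 12 s after thallium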
KCC2 mod: KCC2 cotransporter modulators, thallium flux, primary screen, cell-based, HEK293 KCC2, FluoZin-2 fluorescence, MLSMR; Solute carrier family 12 member 5 (Homo sapiens), Q9H2X9; KCC2 cells, thallium flux FluoZin-2 fluorescence; B-score of Tl+ flux slope (higher = more flux/activation; lower = inhibition) at 10 µM; 190,000 compounds, 2.2% hits;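 active means thallium flux slope and its plate-corrected score both differing from the plate sample mean at a set confidence after two filtering rounds, in either direction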;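 further: slope of fluorescence scaled to starting intensity during 10 to 20 s after thallium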
Diaph act CS: compounds boosting diaphorase resazurin reduction – biochemical, uHTS, resorufin fluorescence, counter-screen for diaphorase-coupled primary assays, primary screen. Diaphorase/resazurin coupled assay, 16 min; hits give high values; 1 = vehicle wells, 0 = NADH-free wells. 190,000 compounds, 0.005% hits. activation factor at 20 µM. AID 1229, 2008;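 active means diaphorase activity raised at least twofold by the compound at 20 µM; inactive means activation factor below 2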
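Material: bacterial diaphorase enzyme (C. kluyveri); amount: enzyme 0.07 U/mL final; reagent: NADH substrate 0.114 mM plus resazurin dye 0.1 mM, final; doses: single compound dose of 20 µM, 1% DMSO final; timing: 16 min enzyme reaction, ambient temperature; measured by: fluorescence of resorufin, 544 nm excitation, 590 nm emission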
WT yeast gro inh: growth inhibition of WT strain, primary screen, mitochondrial fusion inhibitor project, WT and mutant strains, chemical genetic | mitochondrial fusion phenotypic screen | inhibition, % at 10 µM | 190,000 compounds, 2.1% hits | AID 1362, 2008; in the data active means inhibition above about 58%; tested in S. cerevisiae
Diaphorase inh: diaphorase inhibitors and chemical oxidizers, primary screen, counter-screen for diaphorase-coupled primary assays, biochemical, uHTS, resorufin fluorescence | AID 1217, 2008 | inhibition, % at 20 µM | diaphorase resazurin-to-resorufin fluorescence, NADH, 16 min; bacterial (C. kluyveri) enzyme, not human | 190,000 compounds, 0.69% hits;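 active means primary screen inhibition at 20 µM above a set limit, cut at about 50% in these data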
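Assay system – diaphorase enzyme from Clostridium kluyveri · Amount – diaphorase 0.14 U/mL (working solution) · Times – reaction incubation of 16 min at room temperature · Controls – No-NADH positive control and DMSO neutral control · Signal – resorufin fluorescence 544/590 nm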
L major viab: Leishmania major promastigote growth inhibition, primary screen; Leishmania major promastigotes, resazurin fluorescence viability; inhibition, % at 10 µM; 200,000 compounds, 9% hits; AID 1063, 2008; in the data active means inhibition above about 50%;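 further: promastigotes grown with compound for 44 hours at 28 °C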
Hits are given with their value; n = inactive; x = not tested or not shown. Rows were chosen to be rich in hits. Some 12% of all compounds tested hit in one or more screens of this group.

SMILES | ROMK mod | KCC2 mod | Diaph act CS | WT yeast gro inh | Diaphorase inh | L major viab
Cc1ccc(N(CC(=O)NCc2ccccc2Cl)S(=O)(=O)c2cccs2)cc1 | x | n | n | n | n | n
CC(=O)Cc1nsc(Nc2ccc(Cl)cc2)n1 | n | x | n | n | n | n
CCOc1ccc(C(=O)CC(=O)C(=O)NCCc2ccc(OC)c(OC)c2)cc1 | n | n | n | n | n | 60
Cc1cc(C)c2nc(/N=C(\N)NC(=O)Nc3ccccc3)nc(C)c2c1 | n | n | n | 58 | n | 100
Cc1cc(-c2c(C(=O)N3CCOCC3)c(C)nn2-c2ccccc2)no1 | x | n | x | x | x | x
O=C1CCN(S(=O)(=O)c2ccc(Br)cc2)CCN1 | n | n | n | n | n | n
CCOC(=O)c1c(CN(CC)CC)n(C)c2cc(Br)c(O)cc12 | x | n | x | x | x | x
Cc1ccc2nc(SCC(=O)O)nc(C)c2c1 | x | n | n | n | n | n
COc1ccc2[nH]c(=O)c(CN(C3CCCCC3)C(c3nnnn3Cc3ccco3)C(C)C)cc2c1 (stereo not given) | n | n | n | n | n | 65
CC(NC(=O)c1ccc(C(F)(F)F)cc1)C(c1ccccc1)N1CCOCC1 (stereo not given) | n | n | n | n | n | n
CC1=C(C(=O)OCCNC(=O)c2ccccc2O)C(c2ccccc2[N+](=O)[O-])C(C(=O)OCC2CCCO2)=C(C)N1 (stereo not given) | n | n | n | n | n | 93
O=C(CCNc1ccc(Cl)c(C(F)(F)F)c1)c1ccco1 | n | n | n | n | n | n
O=C(Nc1cccc2ncccc12)C(c1ccccc1)c1ccccc1 | n | n | n | n | n | n
Cc1ccc(CN2CCN(CC(=O)O)C2=O)cc1 | n | n | n | n | n | n
Cc1ccc(/C=C/C(=O)OCC(=O)Nc2cccc(S(=O)(=O)N(C)C)c2)o1 | n | n | n | n | n | n
Cn1cc(/C=N/n2cnc3scc(-c4ccc(Cl)cc4)c3c2=O)c2ccccc21 | n | x | n | n | n | 59
CCOC(=O)C1=NN(c2ccccc2C)C2=NC(C)=C(C(=O)OC)C(c3cccc(OC)c3)N12 (stereo not given) | n | n | n | n | n | n
O=C(c1sc2cc(F)ccc2c1Cl)N1CCN(c2ccccc2)CC1 | n | n | n | 65.5 | n | n
O=C(Nc1ccccc1)Nc1ccccc1-n1ccnc1 | n | n | n | n | n | 80
NC(=O)NOCc1cccc(Cl)c1 | n | n | n | n | n | n
Cn1cnnc1SCC(=O)N1c2ccccc2-c2c(ssc2=S)C1(C)C | x | x | n | x | n | x
CCCOc1ccc(CSC2=NCCN2)cc1[N+](=O)[O-] | n | x | n | n | n | 57
COc1ccc(/C=C2\NC(=O)C(C=NCc3ccccc3)=C2O)cc1 | x | n | n | n | n | 57.9
CC1(C)C(=O)OC(C(=O)c2ccc(C(C)(C)C)cc2)C(C)(C)C1=O (stereo not given) | n | x | n | n | n | n
CCOC(=O)Cn1c2c(c(=N)c3ccccc31)CCC2 | x | n | n | n | n | n
SMILES | ROMK mod | KCC2 mod | Diaph act CS | WT yeast gro inh | Diaphorase inh | L major viab
O=C(O)CSc1nc2sc3c(c2c(=O)n1-c1ccccc1)CCC3 | n | n | x | x | x | x
Cc1cccc(-c2cc3nc(-c4ccccc4)cc(N4CCC5(CC4)OCCO5)n3n2)c1 | n | n | n | n | n | n
Cn1c(N)c(C(=O)COC(=O)c2cc(C3CC3)nc3ccccc23)c(=O)n(Cc2ccccc2)c1=O | n | n | n | n | n | n
COCCn1c(=S)[nH]c2cc(C(=O)N3CCc4ccccc43)ccc2c1=O | x | n | n | 76 | n | n
O=C(CN1CCN(c2ccccn2)CC1)Nc1ccc(Cl)c(C(F)(F)F)c1 | x | n | n | n | n | n
CC/C(O)=C1\C(=O)CC(c2ccccc2)CC1=NCCc1c(C)[nH]c2ccc(C)cc12 (stereo not given) | n | n | n | n | n | 73
COc1cc(C2NC(=O)CS2)cc(OC)c1OC (stereo not given) | n | n | n | n | n | 86
N#CC1(Cc2ccc([N+](=O)[O-])cc2)c2ccccc2C=CN1C(=O)c1ccccc1 (stereo not given) | n | n | n | n | n | 51.1
CC1CN(Cc2cn(C)nc2-c2ccc(Oc3ccccc3)cc2)CCN1C (stereo not given) | n | n | n | n | n | n
CCCCCC(=O)NC(=S)NC1C2CC3CC(C2)CC1C3 (stereo not given) | n | n | x | x | x | x
CCC(=O)N(Cc1ccco1)c1nc(-c2cc(OC)ccc2OC)cs1 | x | n | n | n | n | n
COc1ccc(N2CCN(C(=O)C3CCCN(S(=O)(=O)c4c(C)noc4C)C3)CC2)cc1 (stereo not given) | n | n | x | x | x | x
COc1ccc([C@H]2[C@@H]3C=CCC[C@@]3(C)C(=O)N2Cc2ccccc2)cc1Cl | x | n | x | x | x | x
O=C(CCCOc1ccc(Cl)cc1Cl)NCCCn1ccnc1 | n | n | n | n | n | 65.7
CCCc1[nH]n(-c2ccc([N+](=O)[O-])cc2)c(=O)c1C=NCCCn1ccnc1 | n | x | n | n | n | n
COC(=O)COc1ccc(/C=N/NC(=O)c2ccc(N(Cc3ccccc3)S(C)(=O)=O)cc2)cc1 | n | n | n | n | n | 58
CCOc1ccccc1NC(=O)C(OC(=O)c1ccc(O)cc1)c1ccccc1 (stereo not given) | x | n | n | 77 | n | n
Cc1cc(OCCCCCn2ccnc2)cc(C)c1Cl | n | n | n | n | n | 99
COc1ccc(-c2nc(-c3ccccc3)c(-c3cc([N+](=O)[O-])ccc3C)[nH]2)cc1OC | n | n | n | n | n | 65
O=C(O)c1ccc(N/N=C/c2cccc(F)c2)cc1 | x | n | n | n | n | 65
O=C(c1cc(NC(=O)C23CC4CC(CC(C4)C2)C3)cc(NC(=O)C23CC4CC(CC(C4)C2)C3)c1)N1CCCCC1 | n | n | n | n | n | 91
O=C(N/N=C/c1ccccc1O)c1cc(=O)[nH]c2ccccc12 | x | n | n | n | n | 99
O=[N+]([O-])c1cccc(/C=N/n2c(-c3cccnc3)n[nH]c2=S)c1 | n | n | n | n | n | 55.0
O=C(NC(Cc1ccccc1)c1ccc2c(c1)OCCCO2)c1ccccc1 (stereo not given) | n | n | n | n | n | n
CS(=O)(=O)Nc1ccc(Br)cc1C(=O)c1ccccc1 | n | n | n | n | n | n
Cc1ccc(-c2cc3nc(-c4ccccc4)cc(N4CCC5(CC4)OCCO5)n3n2)cc1 | n | n | n | n | n | 56
COC(=O)c1c(NC(=O)CC2SC(N)=NC2=O)sc2c1CCC(C(C)(C)C)C2 (stereo not given) | n | n | n | n | n | n
Cc1cccc(C2c3[nH]c4ccccc4c3CCN2C(=O)c2ocnc2C)n1 (stereo not given) | x | n | n | n | n | n
O=C(NCc1ccccc1Cl)C1CCCN(S(=O)(=O)c2cccc3nsnc23)C1 (stereo not given) | n | n | n | n | n | n
O=c1[nH]c(CN2CCCCC2)nc2c1C1(CCCC1)Cc1ccccc1-2 | n | n | x | x | x | n
